What was measured:
Type in all cases: functional
Rattus norvegicus [1] = test: Amount of nonesterified fatty acids in obese Zucker rats after 2 weeks of treatment at a dose of 3 mg/kg/day
Summary of the method: (§1)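 Female Zucker fatty rats [Crl:(Zuc)-faBR], 10–12 weeks old (400–500 g), dosed once daily by oral gavage in 20% EtOH/80% PEG-200 for up to 14 days. After a 6-h fast, serum was taken pre-dose, at day 7 (orbital venous plexus, O2/CO2 anaesthesia) and at day 14 (cardiac puncture), stored at −80 °C, and assayed on a Hitachi 912 automatic analyzer. Mean ± SEM.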

Rattus norvegicus [2] = test: Amount of triglycerides in obese Zucker rats after 2 weeks of treatment at a dose of 100 mg/kg/day; summary of the method: as §1
Rattus norvegicus [3] = test: Amount of non-HDL-cholesterol in obese Zucker rats after 1 week of treatment at a dose of 30 mg/kg/day
Summary of the method: (§2)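 Female Zucker fatty rats [Crl:(Zuc)-faBR], 10–12 weeks old (400–500 g), dosed once daily by oral gavage in 20% EtOH/80% PEG-200 (dose volume 0.25% of body weight). Rats were fasted 6 h and bled before dosing and at day 7 (orbital plexus), and at day 14 (cardiac puncture). Serum cholesterol fractions came from Superose 6 gel-filtration lipoprotein profiles (% peak area × serum total cholesterol). Values are mean ± SEM.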

Rattus norvegicus [4] = test: Amount of nonesterified fatty acids in obese Zucker rats after 1 week of treatment at a dose of 100 mg/kg/day; summary of the method: as §1
Rattus norvegicus [5] = test: Amount of nonesterified fatty acids in obese Zucker rats after 2 weeks of treatment at a dose of 10 mg/kg/day; summary of the method: as §1
Rattus norvegicus [6] = test: Amount of triglycerides in obese Zucker rats after 2 weeks of treatment at a dose of 3 mg/kg/day; summary of the method: as §1
Rattus norvegicus [7] = test: Amount of insulin in obese Zucker rats after 1 week of treatment at a dose of 30 mg/kg/day
Summary of the method: (§3)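 Female obese Zucker rats [Crl:(Zuc)-faBR], 400–500 g, given daily oral gavage in 20% EtOH/80% PEG-200 for up to 14 days. After a 6-h fast, serum was collected pretreatment and at day 7 (orbital bleed) and day 14 (cardiac puncture) and stored at -80 °C. Insulin was measured by ELISA. Values are mean ± SEM.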

Rattus norvegicus [8] = test: Amount of non-HDL-cholesterol in obese Zucker rats after 1 week of treatment at a dose of 10 mg/kg/day; summary of the method: as §2
Rattus norvegicus [9] = test: Amount of non-HDL-cholesterol in obese Zucker rats at pre-treatment at a dose of 3 mg/kg/day
Summary of the method: (§4)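 Female obese Zucker fatty rats [Crl:(Zuc)-faBR], 10–12 weeks old (400–500 g), on chow. Compound in 20% EtOH/80% PEG-200 (v/v) given by daily oral gavage. After a 6-h fast, serum was taken before dosing and at 7 days (orbital plexus), and at 14 days (cardiac puncture). Lipoprotein cholesterol came from Superose 6HR gel-filtration profiles × serum total cholesterol. Mean ± SEM.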

Rattus norvegicus [10] = test: Percent decrease in triglycerides in obese Zucker rats after 1 week of treatment at a dose of 30 mg/kg/day; parameters: scale not given: the % may be the effect or the level left
Summary of the method: (§5)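 Female Zucker fatty rats [Crl:(Zuc)-faBR], 10–12 weeks, 400–500 g, acclimated 7 days on chow. Compound or vehicle (20% EtOH/80% PEG-200) given by daily oral gavage for 2 weeks, 0–100 mg/kg/day. After a 6 h fast, blood was taken before dosing, at 1 wk and at 2 wk. Serum lipids, NEFA and insulin (ELISA) were measured; glucose by glucometer. HDL/non-HDL-C came from Superose 6 gel-filtration profiles. Values are % change from pretreatment, mean ± SEM.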

Rattus norvegicus [11] = test: Amount of non-HDL-cholesterol in obese Zucker rats after 2 weeks of treatment at a dose of 100 mg/kg/day; summary of the method: as §2
Rattus norvegicus [12] = test: Amount of glucose in obese Zucker rats at pre-treatment at a dose of 100 mg/kg/day
Summary of the method: (§6)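 Female Zucker fatty rats [Crl:(Zuc)-faBR], 10–12 weeks old (400–500 g), gavaged daily with vehicle (20% EtOH/80% PEG-200, 0.25% of body weight) or compound. After a 6-h fast, blood glucose was read by glucometer from tail-prick blood of unanesthetized rats before dosing and after 1 and 2 weeks. Values are mean ± SEM.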

Rattus norvegicus [13] = test: Amount of HDL-cholesterol in obese Zucker rats after 2 weeks of treatment at a dose of 10 mg/kg/day; summary of the method: as §2
Rattus norvegicus [14] = test: Amount of glucose in obese Zucker rats after 2 weeks of treatment at a dose of 100 mg/kg/day; summary of the method: as §6
Rattus norvegicus [15] = test: Amount of nonesterified fatty acids in obese Zucker rats at pre-treatment at a dose of 30 mg/kg/day; summary of the method: as §1
Rattus norvegicus [16] = test: Amount of non-HDL-cholesterol in obese Zucker rats at pre-treatment at a dose of 0 mg/kg/day; summary of the method: as §4
Rattus norvegicus [17] = test: Amount of nonesterified fatty acids in obese Zucker rats at pre-treatment at a dose of 100 mg/kg/day; summary of the method: as §1
Rattus norvegicus [18] = test: Amount of triglycerides in obese Zucker rats at pre-treatment at a dose of 3 mg/kg/day; summary of the method: as §1
Rattus norvegicus [19] = test: Percent increase in HDL-cholesterol in obese Zucker rats after 2 weeks of treatment at a dose of 30 mg/kg/day; summary of the method: as §5
Rattus norvegicus [20] = test: Amount of triglycerides in obese Zucker rats after 1 week of treatment at a dose of 30 mg/kg/day; summary of the method: as §1
Rattus norvegicus [21] = test: Amount of glucose in obese Zucker rats after 2 weeks of treatment at a dose of 0 mg/kg/day; summary of the method: as §6
Rattus norvegicus [22] = test: Amount of glucose in obese Zucker rats after 2 weeks of treatment at a dose of 30 mg/kg/day; summary of the method: as §6
Rattus norvegicus [23] = test: Amount of nonesterified fatty acids in obese Zucker rats at pre-treatment at a dose of 3 mg/kg/day; summary of the method: as §1
Rattus norvegicus [24] = test: Percent decrease in triglycerides in obese Zucker rats after 2 weeks of treatment at a dose of 100 mg/kg/day; parameters: scale not given: the % may be the effect or the level left; summary of the method: as §5
Rattus norvegicus [25] = test: Percentage change of non-HDL cholesterol levels in obese female Zucker rats after 1 week of pre-treatment at a dose of 100 mg/kg/day
Summary of the method: (§7)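 Female Zucker fatty rats [Crl:(Zuc)-faBR], 10–12 weeks old (400–500 g), acclimated 7 days and fed rodent chow. Dosed once daily by oral gavage in 20% EtOH/80% PEG-200 (v/v), at 0.25% of body weight, for 2 weeks. Blood taken after a 6-h fast: orbital plexus before dosing and at day 7, cardiac puncture at day 14. Serum lipoprotein cholesterol measured by Superose 6 gel filtration with on-line cholesterol detection. Values are % change from pretreatment, mean ± SEM.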

Rattus norvegicus [26] = test: Amount of glucose in obese Zucker rats after 1 week of treatment at a dose of 10 mg/kg/day; summary of the method: as §6
Rattus norvegicus [27] = test: Amount of triglycerides in obese Zucker rats at pre-treatment at a dose of 10 mg/kg/day; summary of the method: as §1
Rattus norvegicus [28] = test: Amount of triglycerides in obese Zucker rats after 2 weeks of treatment at a dose of 10 mg/kg/day; summary of the method: as §1
Rattus norvegicus [29] = test: Amount of non-HDL-cholesterol in obese Zucker rats at pre-treatment at a dose of 30 mg/kg/day; summary of the method: as §4
Rattus norvegicus [30] = test: Percentage change of triglycerides in obese female Zucker rats after 1 week of pre-treatment at a dose of 100 mg/kg/day; summary of the method: as §7
Rattus norvegicus [31] = test: Amount of insulin in obese Zucker rats at pre-treatment at a dose of 30 mg/kg/day; summary of the method: as §3

Row | SMILES | Activity (Rattus norvegicus [1]) [mg/dL] | Activity (Rattus norvegicus [2]) [mg/dL] | Activity (Rattus norvegicus [3]) [mg/dL] | Activity (Rattus norvegicus [4]) [mg/dL] | Activity (Rattus norvegicus [5]) [mg/dL] | Activity (Rattus norvegicus [6]) [mg/dL] | Activity (Rattus norvegicus [7]) [ng/mL] | Activity (Rattus norvegicus [8]) [mg/dL] | Activity (Rattus norvegicus [9]) [mg/dL] | Activity (Rattus norvegicus [10]) [%] | Activity (Rattus norvegicus [11]) [mg/dL] | Activity (Rattus norvegicus [12]) [mg/dL] | Activity (Rattus norvegicus [13]) [mg/dL] | Activity (Rattus norvegicus [14]) [mg/dL] | Activity (Rattus norvegicus [15]) [mg/dL] | Activity (Rattus norvegicus [16]) [mg/dL] | Activity (Rattus norvegicus [17]) [mg/dL] | Activity (Rattus norvegicus [18]) [mg/dL] | Activity (Rattus norvegicus [19]) [%] | Activity (Rattus norvegicus [20]) [mg/dL] | other results
1 | CC(C)(CO)CCCCC(=O)CCCCC(C)(C)CO | 1.6 | 702 | 28 | 0.98 | 1 | 781 | 9.1 | 21 | 24 | -27 | 32 | 114 | 53 | 118 | 1.4 | 25 | 1.4 | 755 | 42 | 726 | Activity (Rattus norvegicus [21]): 116 mg/dL; Activity (Rattus norvegicus [22]): 120 mg/dL; Activity (Rattus norvegicus [23]): 1.1 mg/dL; Activity (Rattus norvegicus [24]): -33%; Change (Rattus norvegicus [25]): -23%; Activity (Rattus norvegicus [26]): 110 mg/dL; Activity (Rattus norvegicus [27]): 777 mg/dL; Activity (Rattus norvegicus [28]): 730 mg/dL; Activity (Rattus norvegicus [29]): 30 mg/dL; Change (Rattus norvegicus [30]): -54%; Activity (Rattus norvegicus [31]): 9.3 ng/mL
2 | CC(C)(CCCCCC(=O)CCCCCC(C)(C)C(=O)O)C(=O)O | 1 | 78 | 14 | 0.98 | 0.95 | 833 | 6.4 | 22 | 22 | -78 | 3 | 117 | 138 | 105 | 1.3 | 20 | 1.4 | 905 | 235 | 213 | Activity (Rattus norvegicus [21]): 120 mg/dL; Activity (Rattus norvegicus [22]): 130 mg/dL; Activity (Rattus norvegicus [23]): 1.3 mg/dL; Activity (Rattus norvegicus [24]): -92%; Change (Rattus norvegicus [25]): -98%; Activity (Rattus norvegicus [26]): 122 mg/dL; Activity (Rattus norvegicus [27]): 863 mg/dL; Activity (Rattus norvegicus [28]): 865 mg/dL; Activity (Rattus norvegicus [29]): 27 mg/dL; Change (Rattus norvegicus [30]): -93%; Activity (Rattus norvegicus [31]): 9.8 ng/mL
3 | CC(C)(CCCCC(=O)CCCCC(C)(C)C(=O)O)C(=O)O | 1.5 | 440 | 37 | 0.81 | 1.5 | 857 | 9.2 | 26 | 32 | -33 | 22 | 110 | 39 | 122 | 1.4 | 40 | 1.2 | 996 | 47 | 826 | Activity (Rattus norvegicus [21]): 118 mg/dL; Activity (Rattus norvegicus [22]): 118 mg/dL; Activity (Rattus norvegicus [23]): 1.5 mg/dL; Activity (Rattus norvegicus [24]): -54%; Change (Rattus norvegicus [25]): -62%; Activity (Rattus norvegicus [26]): 105 mg/dL; Activity (Rattus norvegicus [27]): 1143 mg/dL; Activity (Rattus norvegicus [28]): 814 mg/dL; Activity (Rattus norvegicus [29]): 48 mg/dL; Change (Rattus norvegicus [30]): -75%; Activity (Rattus norvegicus [31]): 7.7 ng/mL

From ChEMBL document CHEMBL1137992, “Long hydrocarbon chain keto diols and diacids that favorably alter lipid disorders in vivo” (J Med Chem, 2004)
